Measured values taken from ChEMBL document CHEMBL4513216, “Probing the Open Global Health Chemical Diversity Library for Multistage-Active Starting Points for Next-Generation Antimalarials” (ACS Infect Dis, 2020).

Test: Toxicity liver stage against HepG2, at 10uM
Assay type: cell-based
Set-up: test concentration 10 uM, cell line HepG2-A16-CD81EGFP
Conditions: human, HepG2-A16-CD81EGFP cells; read-out: INHIBITION
Procedure, shortened: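 Uninfected HepG2-A16-CD81EGFP cells, 3 × 10^3 per well, 1536-well, plated on prespotted compound at 10 μM final, parasite-free screening media added to match infected plates; puromycin 10 μM positive, DMSO 0.5% negative; run in parallel with 48 h PbLuc assay at 37 °C, 5% CO2; viability by CellTiter-Glo luminescence, normalized to controls.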

| Compound | cytotoxicity at 10 µM |
| --- | --- |
| COC(=O)[C@@H](NC(=O)Nc1ccc(C(C)=O)cc1)C(C)C | 10.1% |
| c1ccc(CNC[C@H]2Cn3ccnc3CO2)cc1 | -5.25% |
| c1cc(-c2c[nH]c([C@@H]3COCCN3C3CCCCC3)n2)ccn1 | 7.66% |
| CC(=O)c1cc2ncc(C(=O)NC3CC3)cc2[nH]1 | -0.0253% |
| CCOCCCNC(=O)c1cn(C(C)(C)C)c2ncccc12 | 2.05% |
| CN1C(=O)COc2ccc(NC(=O)CCc3nc4cccnc4[nH]3)cc21 | -1.23% |
| COc1ccc(-c2n[nH]c(C)c2CC(=O)NCC2CCCO2)cc1 (stereo not given) | -11.6% |
| c1ccc2c(c1)CCN2c1nc(N2CCOCC2)c2nn[nH]c2n1 | -3.29% |
| O=S(=O)(Nc1cnc(N2CCCC2)nc1)c1ccc(OC(F)(F)F)cc1 | 2.41% |
| O=S(=O)(NCCn1ccc(-c2ccccn2)n1)C1CCCCC1 | 8.63% |
| Cc1nc(N2CCOCC2)nc2c1CCN(C(=O)N1CCCC1)CC2 | 0.64% |
| CNC(=O)[C@@]12CCC3(CCN(S(C)(=O)=O)CC3)[C@@H]1CN(C(C)=O)C2 | -2.07% |
| Cc1ccc(N2CC[C@H]3OCC[C@@]3(C(=O)N3CCCC3)C2)nn1 | 2.46% |
| O=C(c1ccoc1)N1CCC2(C1)CN(c1ncccn1)C2 | -5.55% |
| CCn1c(SCC(=O)N2CCCC2)nc2cc(C)[nH]c2c1=O | 7.44% |
| CC(C)CCn1[nH]c(CNc2ccc(Cl)cc2)nc1=O | 1.33% |
| COc1ccc(-c2ccnc3nc(N4CCCC4)[nH]c(=O)c23)cc1OC | 9.29% |
| O=C1CSC(c2ccncc2)c2c[nH]nc2N1 (stereo not given) | 13% |
| Fc1cccc(CN2CCC[C@@H](Cn3nnc(-c4ccccn4)n3)C2)c1 | 3.33% |
| c1cc(C2CCN(c3cncnc3)CC2)ccn1 | 2.58% |
| COCC(=O)N1CCC(O)(CN2CCN(c3ccccc3)CC2)C1 (stereo not given) | -2.38% |
| COCCOCC(=O)N1C[C@@H]2CC[C@H](Oc3ccccc3Cl)[C@@H]2C1 | -10.9% |
| Cc1ccc2cc(CNCCN3CCCC3)c(=O)[nH]c2c1 | -1.89% |
| Cc1nccc(CN2CC[C@@]3(CCCN3Cc3ccccc3)[C@@H](O)C2)n1 | -6.05% |
| COCc1cc(O)nc(C2CCCN(Cc3ccc(F)cc3)C2)n1 (stereo not given) | -9.88% |
| CC(=O)N1CCN([C@@H]2CC[C@@H](N(C)C(=O)C3CCCCC3)[C@H]2O)CC1 | -10.6% |
| CC1c2ccc(F)cc2CCN1C(=O)c1nc(=O)[nH][nH]1 (stereo not given) | 15.6% |
| Cc1nn(C)c2ncc(CNCCc3ccccn3)cc12 | 4.13% |

| Compound | cytotoxicity at 10 µM |
| --- | --- |
| CNS(=O)(=O)CCCNC(C)(C)c1nc(C)cs1 | 11.1% |
| Cc1ccc(C(=O)N(CC(=O)O)CC(C)C)cc1F | -4.07% |
| COCCCOc1ccc(C(=O)N(C)CCC(C)C)cn1 | 6.19% |
| CN1CCOC(CNCC(=O)NCCC2=CCCCC2)C1 (stereo not given) | -3.57% |
| Cc1ccc(F)c2c1N(C(=O)c1ccc(S(C)(=O)=O)cc1)CCC2 | 2.97% |
| CCc1cnc(CNc2cccc3c2CCN(S(=O)(=O)CC)C3)o1 | -52.5% |
| CC(Cn1cncn1)NC(=O)NCC(C)(C)Cc1ccccc1 (stereo not given) | 17% |
| Cc1noc(CCCC(=O)NCC(c2ccco2)N2CCCCC2)n1 (stereo not given) | 13.1% |
| Cc1nc(CCCNC(=O)c2c(F)cccc2Br)n[nH]1 | -1.39% |
| CCn1cc(C#N)c(=O)c2cc(Br)ccc21 | 1.35% |
| Cc1cc(C2CCCN2C(=O)NCc2cccnc2N(C)C)on1 (stereo not given) | -8.1% |
| NC(=O)C1CCN(CCc2ccc(NCc3cscn3)cc2)CC1 | 3.69% |
| Cc1csc(C2CCCCN2C(=O)CCn2cncn2)n1 (stereo not given) | -6.32% |
| O=C(c1cc(F)cc2[nH]cnc12)N1CCCC1Cn1cccn1 (stereo not given) | 7.39% |
| CCC(Nc1ccc(Oc2cccc(C#N)c2)cc1)C(N)=O (stereo not given) | 35.2% |
| O=S(=O)(Nc1cn[nH]c1)c1ccc(F)c(Br)c1 | -11.5% |
| O=C(NCCn1cccc1)C1CCCOC1 (stereo not given) | 3.03% |
| Cc1cc(C)cc(CN2CCCC2c2noc(C)n2)c1 (stereo not given) | 9.86% |
| CS(=O)(=O)Cc1ccc(NC(=O)Cc2cccnc2)cc1F | 1.34% |
| CS(=O)(=O)c1ccc(NC(=O)CSC(F)(F)F)cn1 | 8.28% |
| Cc1noc(C)c1CNC(=O)C(C)Oc1ccccc1F (stereo not given) | 3% |
| CC(NCc1ccc(C(C)(C)C)cc1)c1ccc(S(C)(=O)=O)cc1 (stereo not given) | 14.5% |
| CC(=O)Nc1ccc(C(=O)N(C)Cc2cccc(F)c2)s1 | 2.82% |
| CC(c1ccccc1Cl)N1CCN(C(=O)c2ccc(=O)[nH]c2)CC1 (stereo not given) | -7.85% |
| CC(CNC(=O)c1ccn(-c2ccc(F)cc2)n1)Cn1cccn1 (stereo not given) | -41.4% |
| c1cncc(OCCNC2Cc3ccccc3C2)c1 | 4.32% |
| CC(CN1CCOCC1)NC(=O)c1cccc2cn[nH]c12 (stereo not given) | -7.18% |
